Test results as given in PubChem BioAssay.
Calls of active or inactive are those of the source.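 The calls were made as follows, unless noted: active = viability at or below 30% in both replicate assays; inconclusive = viability at or below 30% in just one of the two assays; inactive = the rest.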

How the values were obtained:
[1] = reducers of endogenous Her2 protein level, primary screen, SKBR3 breast tumor cells, AlphaScreen, ATP viability (AID 461;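 active = Her2 level under about 52% in both replicate screens, with viability over 70% of control, limit read from the data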;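 as to Her2 level: lower value means less Her2 protein in the cells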;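 as to viability: percent of carrier control wells set as 100% viability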); conditions: 18-24 h, measured here: SKBR3 viability, ATP luminescence, at 10 µM
[2] = target: Receptor tyrosine-protein kinase erbB-2 (Homo sapiens) (UniProt P04626); test: as above; conditions: 18-24 h, at 10 µM, stronger effect = lower value
[3] = SK-BR-3 cell growth inhibitors, pilot screen, 24 h, human (AID 572;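 active = viability at or below 10% of carrier control in both of two separate runs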;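 also: compound exposure lasted between 18 and 24 h rather than exactly 24 h; 100% = carrier-treated control wells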); conditions: SK-BR-3 viability, CellTiter-Glo luminescence, at 10 µM, stronger effect = lower value
[4] = HUVEC growth inhibition – cell-based, human, primary screen (AID 575); conditions: HUVEC proliferation, CellTiter-Glo luminescence, 72 h; at 10 µM; stronger effect = lower value;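 also: 100% = median of untreated cell wells with 0.1% DMSO on each plate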
In short: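 Test system: HUVEC primary cells. Quantity: 1250 endothelial cells in each well. Dosing: single-point 10 µM, DMSO 0.1% final. Incubation: 72 h treatment at 37 °C. Measured by: CTG luminescence. Control set: DMSO cell controls and MePR drug controls. Plate: collagen-coated 384-well format.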

[5] = growth inhibitors of H69AR lung tumor, primary screen, human, duplicate replicates (AID 580;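 active = viability at or under a set limit in both replicates, limit being median viability minus 3 SD, cut at about 48% in these data, passing the limit was not always enough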;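 also: 100% = mean luminescence of untreated wells and 0% = no signal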); conditions: H69AR lung tumor cells viability, ATP luminescence, 72 h; at 10 µM; stronger effect = lower value
[6] = reversal of MRP1-mediated doxorubicin resistance, pilot screen, H69AR cells, doxorubicin co-treatment (AID 601;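 active = viability loss from added drug above about 55%, and viability with drug at most 40%, in both replicates, limit read from the data, passing the limit was not always enough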); conditions: CellTiter-Glo, 72 h, at 10 µM; for differential viability (reversal): stronger effect = higher value
[7] = 384-well plate pilot, post-Golgi transport modulator project, inhibition of yeast transport mutant growth (AID 636; in the data active = inhibition above about 31%); conditions: absorbance 615 nm, about 18 h, stronger effect = higher value
[8] = growth suppression of yeast trafficking mutant, preliminary HTS, modulators of trafficking downstream of Golgi apparatus project, 1536-format plate, OD 615 nm (AID 637; in the data active = inhibition above about 30%); conditions: yeast transport mutant growth, absorbance 615 nm, 18 h; stronger effect = higher value
[9] = H69AR cells + 2 uM doxorubicin, measured here: viability with 2 uM doxorubicin, stronger effect = lower value
[10] = H69AR cells, compound alone cytotoxicity

Sequence of Receptor tyrosine-protein kinase erbB-2 (Homo sapiens) (P04626 whole entry, looked up): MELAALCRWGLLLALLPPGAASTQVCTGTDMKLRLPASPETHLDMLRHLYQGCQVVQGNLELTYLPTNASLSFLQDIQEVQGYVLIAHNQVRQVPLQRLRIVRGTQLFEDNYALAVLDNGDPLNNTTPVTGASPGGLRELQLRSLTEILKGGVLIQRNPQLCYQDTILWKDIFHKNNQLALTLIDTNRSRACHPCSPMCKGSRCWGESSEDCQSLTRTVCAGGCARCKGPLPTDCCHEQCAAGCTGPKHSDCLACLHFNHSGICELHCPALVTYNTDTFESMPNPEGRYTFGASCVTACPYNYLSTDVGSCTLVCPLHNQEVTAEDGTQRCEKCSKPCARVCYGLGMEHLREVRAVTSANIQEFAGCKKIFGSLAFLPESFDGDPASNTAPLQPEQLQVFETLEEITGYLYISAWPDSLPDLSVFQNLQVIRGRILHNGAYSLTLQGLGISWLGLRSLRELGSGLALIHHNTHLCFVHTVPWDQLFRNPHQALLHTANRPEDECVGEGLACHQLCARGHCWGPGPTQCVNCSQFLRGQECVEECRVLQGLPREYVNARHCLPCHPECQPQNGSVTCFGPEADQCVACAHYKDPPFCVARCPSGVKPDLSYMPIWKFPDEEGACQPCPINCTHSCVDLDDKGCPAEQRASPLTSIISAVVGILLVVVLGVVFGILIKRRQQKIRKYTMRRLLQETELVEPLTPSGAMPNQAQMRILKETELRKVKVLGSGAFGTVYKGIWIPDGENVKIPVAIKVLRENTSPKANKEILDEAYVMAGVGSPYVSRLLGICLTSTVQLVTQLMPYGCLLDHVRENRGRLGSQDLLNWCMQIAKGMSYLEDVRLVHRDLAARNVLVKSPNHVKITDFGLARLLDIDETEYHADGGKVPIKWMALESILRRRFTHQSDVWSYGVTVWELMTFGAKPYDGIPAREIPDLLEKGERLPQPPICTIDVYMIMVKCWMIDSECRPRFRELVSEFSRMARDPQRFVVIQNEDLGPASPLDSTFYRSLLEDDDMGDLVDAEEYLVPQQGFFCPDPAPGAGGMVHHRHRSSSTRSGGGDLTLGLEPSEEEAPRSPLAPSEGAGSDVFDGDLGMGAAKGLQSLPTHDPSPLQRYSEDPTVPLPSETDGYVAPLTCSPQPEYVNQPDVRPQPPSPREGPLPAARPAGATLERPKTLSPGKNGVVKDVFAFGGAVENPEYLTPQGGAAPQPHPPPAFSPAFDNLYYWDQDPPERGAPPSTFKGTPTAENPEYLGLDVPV

SMILES	viability [1]	Her2 level [2]	viability [3]	viability [4]	viability [5]	differential viability (reversal) ([6]; H69AR cells + 2 uM doxorubicin)	viability [6, 9]	viability [6, 10]	inhibition [7]	inhibition [8]
Cc1cccc(OCC(=O)N(Cc2cccs2)C2CCS(=O)(=O)C2)c1C (stereo not given)	96.5%	83.5% (inactive)	96.5% (inactive)	72.8% (inactive)	94.6% (inactive)	3.22% (inactive)	91.4%	94.6%	-6.35% (inactive)	3.02% (inactive)
CC(=O)O[C@H]1CSC[C@H]1NC(=O)c1ccccc1	98.5%	97% (inactive)	98.5% (inactive)	101% (inactive)	99.8% (inactive)	11% (inactive)	88.8%	99.8%	-2.13% (inactive)	-1.77% (inactive)
CC1=CCC(C(C)(C)NC(=O)c2ccccc2)C/C1=N\O (stereo not given)	104%	98.5% (inactive)	104% (inactive)	112% (inactive)	106% (inactive)	17.3% (inactive)	88.6%	106%	-0.81% (inactive)	4.44% (inactive)
CC(=O)Nc1ccc(S(=O)(=O)N2CCC(NC(C)=O)(c3cccc(F)c3)CC2)cc1	89%	79% (inactive)	89% (inactive)	100% (inactive)	104% (inactive)	13% (inactive)	90.5%	104%	-6.89% (inactive)	0.82% (inactive)
C=CCOc1nc(N(C)C)nc(N(C)C)n1	92.5%	87% (inactive)	92.5% (inactive)	93.9% (inactive)	98.2% (inactive)	9.33% (inactive)	88.8%	98.2%	-4.67% (inactive)	1.31% (inactive)
CCOC(=O)C1=C(c2ccccc2)N2CCN=C2S1	94.5%	100% (inactive)	94.5% (inactive)	100% (inactive)	94.8% (inactive)	5.97% (inactive)	88.8%	94.8%	-0.93% (inactive)	-9.68% (inactive)
O=C(COC(=O)C1CC(=O)N(c2ccccc2)C1)c1ccccc1 (stereo not given)	99.5%	107% (inactive)	99.5% (inactive)	101% (inactive)	86.6% (inactive)	-9.89% (inactive)	96.5%	86.6%	4.1% (inactive)	-6.67% (inactive)
CCCC(=O)Nc1ccc(NC(=O)C2CC2)cn1	108%	112% (inactive)	108% (inactive)	105% (inactive)	102% (inactive)	6.95% (inactive)	95.4%	102%	-1.73% (inactive)	5% (inactive)
O=C(Nc1cccc(F)c1)c1ccc2c(c1)OCO2	97.5%	106% (inactive)	97.5% (inactive)	103% (inactive)	97.1% (inactive)	13.4% (inactive)	83.7%	97.1%	-2.63% (inactive)	-3.44% (inactive)
CC(C)=CC(=O)N1CCCc2ccccc21	112%	90% (inactive)	112% (inactive)	105% (inactive)	98.4% (inactive)	5.13% (inactive)	93.2%	98.4%	-4.53% (inactive)	-7.21% (inactive)
O=S(=O)(Nc1nc2ccccc2nc1NCc1ccco1)c1ccc(Cl)cc1	94%	103% (inactive)	94% (inactive)	69.6% (inactive)	65.3% (inactive)	-4.42% (inactive)	69.8%	65.3%	-4.42% (inactive)	4.83% (inactive)
COc1ccc(N2CCC(CNS(=O)(=O)c3cccc(C(F)(F)F)c3)C2)cc1 (stereo not given)	98%	95% (inactive)	98% (inactive)	84.5% (inactive)	86.7% (inactive)	-2.23% (inactive)	88.9%	86.7%	-2.63% (inactive)	16.6% (inactive)
CCOc1ccccc1NC(=O)N1C2CCCC1CC(NC(=O)C1CC1)C2 (stereo not given)	102%	95% (inactive)	102% (inactive)	107% (inactive)	96.8% (inactive)	6.77% (inactive)	90%	96.8%	-6% (inactive)	2.58% (inactive)
O=C(NCC(=O)N(c1ccc2c(c1)OCCO2)C(C(=O)NC1CCCC1)c1ccco1)c1ccco1 (stereo not given)	92%	102% (inactive)	92% (inactive)	97.2% (inactive)	92.1% (inactive)	13.4% (inactive)	78.7%	92.1%	-4.53% (inactive)	-9.05% (inactive)
